Laboratory results reported in the EternaBench riboswitch data.

Tested on: MS2 coat protein
Experiment: apparent Kd, MS2 coat protein; higher = weaker binding; RNA-MaP array; FMN 200 µM where present
In short: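 Two titrations, one without ligand and one with constant ligand, were run with SNAP-549-labelled MS2 coat protein from 0.7 or 1.5 nM, doubling to 3 µM. The targets were designs transcribed by stalled E. coli RNA polymerase on Illumina sequencing-chip clusters, in 100 mM Tris-HCl pH 7.5, 80 mM KCl, 4 mM MgCl2, BSA, DTT, yeast tRNA and Tween-20. The apparent Kd is the median of filtered per-cluster binding-curve fits, with green signal normalised to red-channel RNA signal and control-cluster median Fmax.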

[1] = designed as: OFF switch for flavin mononucleotide, no ligand
[2] = ligand present: flavin mononucleotide, designed as: OFF switch for flavin mononucleotide
[3] = designed as: ON switch for flavin mononucleotide, no ligand
[4] = ligand present: flavin mononucleotide, designed as: ON switch for flavin mononucleotide

Row | Sequence | apparent Kd [1] [nM] | apparent Kd [2] [nM] | apparent Kd [3] [nM] | apparent Kd [4] [nM]
1 | UUCAUGUGAGGAUAUGUGUACUGCUUUCUGUUUAGAUGUACACAGAAGGCACAUGAGGAUCACCCAUGUAGUAC | 45.5 | 31.8 | – | –
2 | GAAUAGGCAGGAUAUACAUGAGGAUCACCCAUGUGCCUGCGAAAGGUACGUUCGAAAGGUAGAAGGGCCUAAAC | 12.1 | 17.1 | – | –
3 | GCACUGGAUGUAGGAUAUCAGGACGAUAAGUCCUGAGAAGGACAUGAGGAUCACCCAUGUAACUCAUAACCAGUGCAUAAUAUA | 15 | 24.8 | – | –
4 | UGGUACAUGGGAGGAUAUCAUGAACUUACAUGAGGAUCACCCAUGUCGAUGGAGACAUCGGAGAUUGAGAAGGCCCAUGUACCU | – | – | 77.6 | 22.4
5 | AUCAGCUCGUCAGGAUAUACGUCACUGCGUCAGCAGUGUGGUAAGAUCACAUGAGGAUCACCCAUGUAGAAGGGACGAGCUCAU | 13.9 | 322 | – | –
6 | CCUACCUUCACAGGAUAUGCUAUCCUUUGGGUAGCAGAAGGGUGAUAACAUGAGGAUCACCCAUGUGGUAGGCCCGGUGACGGG | – | – | 1300 | 105
7 | AUGAGGUCAGGAUAUGCAUGGCGGGACUUGCGUCGUGGCGUGCAGAAGGGACAUGAGGAUCACCCAUGUGGAGA | 104 | 325 | – | –
8 | GGUUGACAAAGUCAACCAUAACGAACAUGAGGAUCACCCAUGUAGGAUAUGCUACUCAAAGAGUAGCAGAAGGACAUGUGCCUU | 35.7 | 293 | – | –
9 | AUAUGAUAGAUAGGAUAUACAGAUGAAUAAUAAGUAGAAGGAUCAAAUGGGAAUUAUACAUGAGGAUCACCCAUGUUUUUGAAU | – | – | 45 | 33.6
10 | GCACCUUUAUUUGAACCGAUACGAACAUGAGGAUCACCCAUGUAGGAUAUGCUUAAAGUUGUGUUGCAGAAGGACAUUUAGUGC | 8.76 | 8.31 | – | –
11 | AUGGACGUCGUAGGAUAUGUAGGAUUCUCGUACAUGAGGAUCACCCAUGUUGACGUCAAGGUCGGACAGAAGGGCGGUGUCUAU | – | – | 584 | 65.4
12 | AUUUAAAUGUCAGGAUAUGUCGGUAUAUACUCGGUAGAAGGGAUAAUUAUACUCAAGUACAUGAGGAUCACCCAUGUUAAAUCA | – | – | 21.1 | 14
13 | GCAUGACAUGUAGGAUAUCGAGCGCCGAGCGCUCGAGAAGGACAUGAGGAUCACCCAUGUAUUCCGAAUGAAUCAAGUCAUGCA | 14.3 | 16.2 | – | –
14 | AGGCAAUCAGGAUAUACAUGAGGAUCACCCAUGUGUACAAAGCACAUCCGAUCUAGAUGUAGAAGGGAUAUGCA | 19.1 | 35.8 | – | –
15 | GAGGAGCAAGGAUAUACGAGGAUAGGGAAGGUUGGAGAGUGACAUGAGGAUCACCCAUGUAGAAGGUGCAAGGG | 114 | 74 | – | –
16 | GCGUAUAUAAGAUUUAUAAAACAGUCAGAAGGUGAUAAGACGACAUGAGGAUCACCCAUGUAAUUCAAGGAUAUGAUCAUACGC | – | – | 54.3 | 23.3
17 | CAUUCAAGCCAGAAGGAGUACACUACAUGAGGAUCACCCAUGUCUAAUACUAGGAUAUGGGCAUCUGGUAAUGUCUAAGGUGCG | – | – | 111 | 128
18 | UUAUAACAGUCAGGAUAUGUAACGUACAACGGCGCAGAAGGGACAUGAGGAUCACCCAUGUUAUGGUUCUGGUACUAUGACGUU | 13.2 | 14.9 | – | –
19 | AAUAUGUUAGGAUAUGCUGCUCGUCACAAAAGUGAUGAGUAGCAGAAGGGACAUGAGGAUCACCCAUGUAAAGA | 36.6 | 29.6 | – | –
20 | CGCACUGAUAGAGGAUAUGUUUAACAUGAGGAUCACCCAUGUGUACAAGUAUCAAUAUUUAUGUAACAGAAGGCUAUUAGUGCG | 5.77 | 5.47 | – | –
21 | GUAGAGUCAGGAUAUACGAGAUCGAUAGAUCAAAGAUCCUUACAUGAGGAUCACCCAUGUAGAAGGGACUCUAC | 37.4 | 677 | – | –
22 | GCGGAGUGAGGAUAUAGAACUUAAGGUACCAAUAAGGUACCCUAGAAGGCACAUGAGGAUCACCCAUGUACCGC | 24.3 | 24.4 | – | –
23 | UGCGCCUGCGAGAAGGCACAGAUCCAGCUCUUGACAUGAGGAUCACCCAUGUGAGGAUAUCGCAGGCGCGAAUUGGGACAAUCU | 12.8 | 74.1 | – | –
